SMILES strings stand for the structures. The source made the active and inactive calls. The calls are words filed in the database; no cut-off is given here.

What is called IC50 is the concentration needed to halve the response being measured. As a reminder, the inhibition is the change of the read-out against control, counted positive when it falls.

For data set [1], the target named is T1, Vascular endothelial growth factor receptor 2 (Homo sapiens, UniProt P35968). Description: Inhibition of VEGFR2 (unknown origin) incubated for 10 mins followed by kinase substrate addition and measured after 30 mins by caliper mobility shift assay.
For data set [2], the system named is HT-29. Description: Antiproliferative activity against human HT-29 cells assessed as cell growth inhibition after 72 hrs by MTT assay. Type of data set: functional, cell-based. The following applies: HT-29, 72 h. A digest of the protocol: (§1)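 Log-phase cells were seeded at 5 × 10³ per well and attached 24 h. HT-29 and GES-1 were grown in DMEM-based medium, A549/HepG2/HGC-27 in RPMI-1640, HUVEC in ECM with ECGS; all media had 10% FBS. Cells were exposed to graded compound concentrations for 72 h at 37 °C. MTT (5 mg/mL stock) was added for 4 h, formazan dissolved in DMSO, and A490 read. IC50 was obtained by nonlinear sigmoidal regression; mean ± S.E. of three experiments.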
(Formazan colour is commonly taken as a measure of viable cells.)

For data set [3], the system named is A549. Kind of data set: Antiproliferative activity against human A549 cells assessed as cell growth inhibition after 72 hrs by MTT assay. It counts as functional, cell-based. The settings on record: A549, 72 h. A digest of the protocol:
as §1

The test system of data set [4] is HepG2. Kind of data set: Antiproliferative activity against human HepG2 cells assessed as cell growth inhibition after 72 hrs by MTT assay. The following applies: HepG2, 72 h. It counts as functional, cell-based. In a few lines:
as §1

Data set [5] concerns GES1. Kind of data set: Cytotoxicity against human GES-1 cells assessed as inhibition of cell growth incubated for 72 hrs by MTT assay. Type of data set: cell-based. The following applies: GES1, 72 h. A digest of the protocol:
as §1

The test system of data set [6] is HGC-27. Kind of data set: Inhibition of colony formation in human HGC-27 cells at 1 uM after 12 days by crystal violet staining based assay. It counts as functional. The following applies: HGC-27, 288 h, time 12 day. In a few lines:
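HGC-27 cells (500/well, 6-well plates) attached 24 h at 37 °C, then kept 12 days in medium with compound (0.1, 0.5, 1 µM), 0.1% DMSO vehicle or 5 µM sorafenib. Washed with cold PBS, methanol-fixed, stained 0.1% crystal violet 30 min; colonies >50 cells photographed and counted.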

Data set [7] concerns HGC-27. Kind of data set: Antimigratory activity against human HGC-27 cells assessed as reduction in cell migration measured after 24 hrs by crystal violet staining microscopy based transwell migration assay. It counts as functional. The settings on record: dose 0.1-1 µM.
Data set [8] has as its system HGC-27. Description: Downregulation of MMP-9 protein expression in human HGC-27 cells incubated for 24 hrs by immunoblot analysis. Type of data set: functional, cell-based. A digest of the protocol:
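HGC-27 cells (1.0 × 10⁶ per 60 mm dish) were treated 24 h with 0.1% DMSO or compound (0.1, 0.5, 1 μM). Cells were lysed in RIPA with PMSF and phosphatase inhibitor, and protein measured by BCA. Lysates were run on 8–12% SDS-PAGE, transferred to nitrocellulose and probed with primary antibodies overnight at 4 °C, then HRP secondary. Bands were detected by ECL and densitometry; at least triplicate.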
A general note: Immunoblotting shows a protein as a band on a membrane.

Data set [9] deals with HGC-27. Description: Up regulation of E-cadherin expression in human HGC-27 cells at 1 uM measured after 24 hrs by immunoblot analysis. Type of data set: functional, cell-based. In a few lines:
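HGC-27 seeded 1.0×10^6 cells/dish in RPMI-1640/10% FBS; 24 h with compound (0.1, 0.5, 1 µM), 0.1% DMSO vehicle or sorafenib. RIPA lysates with PMSF/phosphatase inhibitor, BCA-normalized, 8–12% SDS-PAGE, nitrocellulose, milk block, primary antibodies overnight 4 °C, HRP secondaries, ECL; E-cadherin band densitometry; mean ± SD, three independent experiments.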

Data set [10] has as its system HGC-27. Description: Induction of apoptosis in human HGC-27 cells assessed as total apoptotic cells level at 0.1 uM incubated for 24 hrs by propidium iode and annexin V-FITC staining based flow cytometry. It counts as functional. In a few lines: (§2)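 HGC-27 cells (1.0 × 10⁶ per 60 mm dish) were treated 24 h with 0.1% DMSO or compound (0.1, 0.5, 1 μM). Cells were stained with Annexin V-FITC in HEPES/NaCl/CaCl₂ binding buffer (pH 7.4) for 15 min at room temperature, then with PI for 10 min. About 10 000 events were acquired by flow cytometry to give viable, early apoptotic, late apoptotic and necrotic fractions.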

Data set [11] relates to HGC-27. Description: Induction of apoptosis in human HGC-27 cells assessed as viable cells level at 0.1 uM incubated for 24 hrs by propidium iode and annexin V-FITC staining based flow cytometry (reference value: 96.0%). It counts as functional. A digest of the protocol: as §2
For orientation: Flow cytometry measures light scatter and fluorescence of single cells or particles in a stream.

In data set [12] the test system is HGC-27. Kind of data set: Induction of apoptosis in human HGC-27 cells assessed as early apoptotic cells level at 0.1 uM incubated for 24 hrs by propidium iode and annexin V-FITC staining based flow cytometry (reference value: 1.48%). It counts as functional. A digest of the protocol:
as §2

Data set [13] has as its system HGC-27. Description: Induction of apoptosis in human HGC-27 cells assessed as early apoptotic cells level at 0.5 uM incubated for 24 hrs by propidium iode and annexin V-FITC staining based flow cytometry (reference value: 1.48%). Type of data set: functional. A digest of the protocol:
as §2

Data set [14] relates to HGC-27. Kind of data set: Induction of apoptosis in human HGC-27 cells assessed as necrotic cells level at 0.1 uM incubated for 24 hrs by propidium iode and annexin V-FITC staining based flow cytometry (reference value: 1.64%). It counts as functional. In a few lines: as §2
The test system of data set [15] is HGC-27. Kind of data set: Induction of apoptosis in human HGC-27 cells assessed as early apoptotic cells level incubated for 24 hrs by propidium iode and annexin V-FITC staining based flow cytometry. Type of data set: functional, cell-based. The following applies: dose 0.1-1 µM. A digest of the protocol:
as §2

In data set [16] the target is T1, Vascular endothelial growth factor receptor 2. Kind of data set: Inhibition of VEGFR2 in human HGC-27 cells assessed as downregulation of PI3K phosphorylation at Tyr607 at 0.1 to 1 uM after 24 hrs by Westernblot analysis. The following applies: dose 0.1-1 µM. Type of data set: cell-based. A digest of the protocol:
(§3)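 HGC-27 cells (1.0 × 10⁶ per 60 mm dish) were treated 24 h with 0.1% DMSO or compound (0.1, 0.5, 1 μM). RIPA lysates with phosphatase inhibitor were quantified by BCA and resolved on 8–12% SDS-PAGE onto nitrocellulose. Blots were probed for p-VEGFR-2 (Tyr1175), p-PI3K (Tyr607), p-AKT (Thr308) and p-mTOR (Ser2448), with ECL detection and densitometry; mean ± SEM.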

Data set [17] has as its system HUVEC. Kind of data set: Antiangiogenic activity against HUVEC cells assessed as reduction in VEGF-induced tube formation tube formation incubated for 12 hrs by matrigel-based assay. Type of data set: functional, cell-based. The following applies: Homo sapiens. In a few lines:
(§4)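 HUVECs at 4 × 10⁵ cells/mL seeded on Matrigel that had been polymerized 1 h at 37 °C. Cells were stimulated with 20 ng/mL VEGF and treated with compound (1, 2.5, 5 and 10 μM) or 0.1% DMSO vehicle for 12 h at 37 °C. Tubes were imaged by inverted microscopy. Tube length, surface area and branch points were quantified as pixel area.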

Data set [18] deals with HUVEC. Description: Antiangiogenic activity against HUVEC cells assessed as reduction in VEGF-induced tube surface area at 1 to 10 uM incubated for 12 hrs by matrigel-based assay. It counts as functional, cell-based. The settings on record: Homo sapiens, dose 1-10 µM. In a few lines:
as §4

The test system of data set [19] is HUVEC. Description: Antiangiogenic activity against HUVEC cells assessed as reduction in VEGF-induced total branching points at 1 to 10 uM incubated for 12 hrs by matrigel-based assay. The settings on record: Homo sapiens, dose 1-10 µM. Type of data set: functional, cell-based. A digest of the protocol:
as §4

The subject of data set [20] is HUVEC. Description: Cytotoxicity against HUVEC cells at 1 to 5 uM after 72 hrs by MTT assay. It counts as cell-based. The following applies: human, dose 1-5 µM. A digest of the protocol:
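HUVECs grown in ECM with 1% ECGS and 10% FBS were seeded at 5 × 10³ per well and attached 24 h. Cells were exposed to compound at 1, 2.5 and 5 μM for 72 h at 37 °C. Viability was read by MTT: 4 h incubation, DMSO solubilization, absorbance at 490 nm.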

Data set [21] deals with T1, Vascular endothelial growth factor receptor 2. Kind of data set: Inhibition of VEGFR2 in human HGC-27 cells assessed as downregulation of mTOR phosphorylation at Ser2448 at 0.1 to 1 uM after 24 hrs by Westernblot analysis. Type of data set: cell-based. The following applies: dose 0.1-1 µM. A digest of the protocol: as §3

T1 sequence (P35968 whole entry): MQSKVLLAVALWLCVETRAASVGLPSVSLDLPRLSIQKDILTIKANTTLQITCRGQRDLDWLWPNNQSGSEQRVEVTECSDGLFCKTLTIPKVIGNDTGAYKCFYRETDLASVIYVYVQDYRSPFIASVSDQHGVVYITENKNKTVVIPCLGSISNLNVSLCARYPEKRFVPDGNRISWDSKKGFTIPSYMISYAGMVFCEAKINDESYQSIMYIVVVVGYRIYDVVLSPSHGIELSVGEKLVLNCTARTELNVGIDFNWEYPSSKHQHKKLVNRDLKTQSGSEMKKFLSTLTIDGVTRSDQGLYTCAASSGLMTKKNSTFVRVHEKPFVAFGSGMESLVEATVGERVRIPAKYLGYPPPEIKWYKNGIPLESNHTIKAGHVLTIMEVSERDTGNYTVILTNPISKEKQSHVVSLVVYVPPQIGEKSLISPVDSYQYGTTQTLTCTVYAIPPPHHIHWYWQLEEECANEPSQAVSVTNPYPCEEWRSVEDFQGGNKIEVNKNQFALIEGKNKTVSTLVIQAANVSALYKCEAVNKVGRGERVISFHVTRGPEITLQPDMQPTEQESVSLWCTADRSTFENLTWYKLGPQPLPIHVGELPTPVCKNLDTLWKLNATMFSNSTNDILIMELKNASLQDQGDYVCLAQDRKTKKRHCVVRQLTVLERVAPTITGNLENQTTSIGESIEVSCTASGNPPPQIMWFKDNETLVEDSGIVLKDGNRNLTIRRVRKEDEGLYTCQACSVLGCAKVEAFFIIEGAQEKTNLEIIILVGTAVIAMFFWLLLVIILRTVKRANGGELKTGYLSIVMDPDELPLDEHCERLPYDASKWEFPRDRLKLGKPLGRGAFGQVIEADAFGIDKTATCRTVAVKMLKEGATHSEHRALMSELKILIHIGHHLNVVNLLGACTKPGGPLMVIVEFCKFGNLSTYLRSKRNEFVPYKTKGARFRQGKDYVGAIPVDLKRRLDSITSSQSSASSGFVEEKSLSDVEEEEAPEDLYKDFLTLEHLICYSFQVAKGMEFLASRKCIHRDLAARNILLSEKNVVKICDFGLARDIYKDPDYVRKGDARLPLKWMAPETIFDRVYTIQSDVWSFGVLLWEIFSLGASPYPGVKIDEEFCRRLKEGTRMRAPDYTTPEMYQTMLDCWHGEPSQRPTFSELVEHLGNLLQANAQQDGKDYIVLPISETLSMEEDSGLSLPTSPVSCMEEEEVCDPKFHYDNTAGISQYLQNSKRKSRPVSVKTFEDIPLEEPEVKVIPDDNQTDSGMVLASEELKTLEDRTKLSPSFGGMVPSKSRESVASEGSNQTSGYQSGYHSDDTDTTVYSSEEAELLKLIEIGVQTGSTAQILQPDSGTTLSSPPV

As to `CC(=O)Nc1n[nH]c2cc(-c3cnn(CC(=O)Nc4ccc(C)c(C(F)(F)F)c4)c3)ccc12`, the IC50 in data set [1] is 0.0016 µM; in [2], 2.97 µM; in [3] it was 4.31 µM; in data set [4], 15 µM; in [5], 187 µM. In data set [6], this compound displayed an inhibition at 1 µM of 100%. Besides, the inhibition entry in data set [7], in [8] and in [17] was “Dose-Dependent Effect” each time. Also, the Activity entry in [9] was “Dose-Dependent Effect”; in data set [10] it was 7.42%; in data set [11], 90.5%; in data set [12], 4.75%; in data set [13] it was 8.35%; in data set [14] it was 2.12%. Besides, the values for the Activity result in data set [15] and in [20] were “Dose-Dependent Effect” and “Non-Toxic”, respectively. Moreover, the inhibition entry in [16] and in [21] was “Active” each time. The outcome in [18] and in [19] was Active.

Source of the values: ChEMBL document CHEMBL4819027, “Design, synthesis and biological evaluation of novel 2-(4-(1H-indazol-6-yl)-1H-pyrazol-1-yl)acetamide derivatives as potent VEGFR-2 inhibitors” (Eur J Med Chem, 2021).
